# An excerpt weighted towards active compounds, which were near 1.6% of everything screened.
# TDP2 absorb: blocks human TDP2 phosphodiesterase activity; O95551; recombinant TDP2, T5PNP hydrolysis, p-nitrophenol absorbance 415 nm; inhibition, % at 12.8 µM; 370,000 compounds, 0.34% hits;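 active = inhibition above the mean of all tested compounds plus 3 SD, set per campaign, cut at about 25% in these data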;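 note: 0% = DMSO with enzyme and 100% = buffer with substrate but no TDP2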
#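 Material: recombinant human TDP2; quantity: TDP2 enzyme at 120 nM final; medium: Tris-HCl pH 7.5 with MgCl2; compound: single concentration, 12.8 µM nominal, with 1% DMSO; incubation: 2 h enzyme incubation at 37 °C; signal: epi absorbance; measure: percent inhibition; benchmarks: high control without enzyme, low control DMSO plus TDP2; repeats: singlicate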
# GSTO1 inh: counter-screen for RBBP9 inhibitors: inhibitors of human GSTO1 | P78417 | recombinant GSTO1, activity-based probe fluorescence polarization | 300,000 compounds, 1.1% hits | inhibition, % at 5.96 µM | AID 1974;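 active = inhibition above the campaign mean inhibition plus 3 SD, cut at about 35% in these data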;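 note: 0% = GSTO1-1 with DMSO and 100% = wells lacking GSTO1-1 enzyme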
# Target sequence (P78417 whole entry, looked up): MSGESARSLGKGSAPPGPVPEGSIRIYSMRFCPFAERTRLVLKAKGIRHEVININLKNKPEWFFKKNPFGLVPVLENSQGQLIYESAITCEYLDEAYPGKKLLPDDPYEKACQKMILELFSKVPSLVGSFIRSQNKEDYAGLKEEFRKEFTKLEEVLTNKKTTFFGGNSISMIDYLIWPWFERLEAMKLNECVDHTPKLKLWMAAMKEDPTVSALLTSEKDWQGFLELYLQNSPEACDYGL
# Apaf-1 inh: blocks human Apaf-1 apoptosome activity. O14727. reconstituted apoptosome caspase-3 activity, DEVD-Rh110 fluorescence. inhibition, % at 20 µM. 330,000 compounds, 0.71% hits; active = inhibition of at least 40% at 20 µM;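 note: plate controls were DMSO wells for no effect and DEVD-CHO caspase inhibitor wells for full effect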
#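 Material: biochemical Apaf-1 apoptosome reconstitution. Medium: Hepes buffer, pH 7.5. Also added: cytochrome c activation, bis-DEVD rhodamine 110 substrate. Timing: 30 min compound preincubation, 50 min activation, room temperature. Measured by: rhodamine 110 fluorescence at Ex 480/Em 540 nm.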
# PAD4 inh: PAD4 (human) enzyme inhibition; inhibition, % at 6.36 µM; Q9UM07; AID 485272; 330,000 compounds, 0.41% hits; recombinant PAD4, RCA probe fluorescence polarization;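 active = percent inhibition above a cutoff equal to the mean of all tested compounds plus 3 SD, cut at about 15% in these data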;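 note: 0% = PAD4 with RCA probe and DMSO and 100% = probe without PAD4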
# UBC9 SUMO inh: SUMOylation inhibition; P63279; HTRF SUMOylation assay, SAE1/SAE2 + UBC9, in vitro; inhibition, % at 35 µM; 290,000 compounds, 0.36% hits; AID 2006; in the data active = inhibition above about 50%, passing the limit was not always enough
# Target sequence (P63279 whole entry, looked up): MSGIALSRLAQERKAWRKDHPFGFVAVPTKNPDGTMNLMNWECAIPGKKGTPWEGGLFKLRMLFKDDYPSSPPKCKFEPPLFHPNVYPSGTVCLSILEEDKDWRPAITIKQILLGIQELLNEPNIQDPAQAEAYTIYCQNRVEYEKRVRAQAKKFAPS
# JMJD2C inh: inhibitors of human GASC-1 (JMJD2C) demethylase | Q9H3R0 | GST-JMJD2C(1-420) H3K9me3 demethylation, DELFIA europium | inhibition, % at 2.35 µM | 330,000 compounds, 0.069% hits | AID 2099;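 active = more than half of a compound's replicate wells show inhibition beyond 50%, single wells judged on their own value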;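 note: signal counts dimethyl H3K9 product captured on neutravidin plate; 0% = median of DMSO wells and 100% = 0.3 times that DMSO median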
# Numbers without * were called inactive; / = no result shown.
SMILES,TDP2 absorb,GSTO1 inh,Apaf-1 inh,PAD4 inh,UBC9 SUMO inh,JMJD2C inh
COc1cc(NC(=O)c2ccco2)c(OC)cc1NC(=O)CCC(=O)Nc1cc(C)ccc1C,-15.1,5.8,-9.6,-4.3,0.2,/
CC(C)Oc1ccc(-c2csc(N3CCC(C(N)=O)CC3)n2)cc1,6.5,/,/,/,/,/
CC(=O)NC(c1ccc(C(C)C)cc1)c1ccc2cccnc2c1O (stereo not drawn),-14.8,1.2,-2.3,-2.8,56.3*,18.3
COC(=O)CCCC1=CC2=CC(=O)C(C)(OC(=O)c3cccs3)C(=O)C2=CO1 (stereo not drawn),/,39.0*,11.4,7.1,/,1.2
Cc1cccc(CN2C(=O)/C(=C\c3ccc(C(=O)NCCCN4CCN(C)CC4)cc3)Oc3ccccc32)c1,-13.6,-14.4,52.5*,-5.9,22.9,7.7
COc1ccc(NS(=O)(=O)c2ccc3c(c2)[C@H]2C=CC[C@H]2[C@@H](c2ccc(C(=O)O)cc2)N3)cc1,1.7,15.2,7.9,-11.8,54.2*,-19.1
CSc1ccccc1NC(=O)C1CCN(S(C)(=O)=O)CC1,11.7,35.3*,-18.8,-2.1,5.2,12.2
C[C@H]1[C@@H](OC(=O)Nc2cc(Cl)ccc2Cl)CC[C@@]23CCCN2C(=O)CCC[C@@H]13,-15.3,/,/,/,/,/
COC(=O)[C@H]1C[C@@]2(c3ccccc3)c3ccccc3N(S(=O)(=O)c3ccccc3)[C@H]2N1,3.0,/,/,/,/,/
C=CCN(CC#Cc1ccc(OC)cc1)CC=C,8.3,/,/,/,/,/
CC(=O)Nc1ccc(N(C(=O)Cn2nnc3ccccc32)C(C(=O)NC2CCCC2)c2ccc(O)c(O)c2)cc1 (stereo not drawn),-5.9,42.7*,6.7,-1.9,-2.5,6.6
CN(C)c1ccnc(Nc2ccccc2)c1C#N,9.1,1.6,-1.0,2.8,10.4,-17.7
CCOC(=O)N1CCN(C(=O)C[C@H]2C[C@@]3(C(=O)OC)C(=C[C@H](COCc4ccccc4)O[C@@H]3C)N(Cc3ccc(Cl)cc3Cl)C2=O)CC1,7.7,/,/,/,/,/
CCCCCc1ccc(NC(=O)OCCCN2CCC3(CCC(c4ccccc4)CC3)C2=O)cc1 (stereo not drawn),-1.8,/,/,/,/,/
COc1ccc2nc(N3CCC(O)CC3)c(C#N)cc2c1,6.2,36.2*,9.5,-14.1,39.8,0.0
CN(C1=C(NC(=O)c2ccc(Cl)cc2)C(=O)c2ccccc2C1=O)c1ccccc1,-0.8,43.2*,34.5,-0.6,-11.1,9.0
CCOc1cc(C(C(=O)NCC2CCCO2)N(C(=O)Cn2nnc3ccccc32)c2ccc(NC(C)=O)cc2)ccc1O (stereo not drawn),-15.3,8.8,-8.0,-1.0,14.2,-6.1
CCn1c(SCc2nc3sc(C(=O)O)c(C)c3c(=O)[nH]2)nc2ccccc21,1.7,3.2,4.2,-12.6,54.7*,-2.7
COCCCNC(=O)C[C@H]1C[C@@]2(C(=O)OC)C(=C[C@H](COCc3ccccc3)O[C@@H]2C)N(Cc2ccccc2)C1=O,-5.2,/,/,/,/,/
CCCC(=O)OC12CCCN(C1)/C(=C/c1cccc(Cl)c1)C2 (stereo not drawn),-1.6,/,/,/,/,/
COc1cccc(-n2c(SCc3cc(=O)oc4cc(O)c(O)cc34)nc3ccccc3c2=O)c1,-11.0,26.7,/,4.8,78.9*,-10.6
COc1ccc(-n2c(SC/C=C/c3ccccc3)nnc2-c2cccs2)cc1,-12.2,/,/,/,/,/
Cc1ccc2oc(=O)c3cc(C(=O)NCCCN4CCN(C)CC4)sc3c2c1,-8.2,-2.1,1.2,-0.8,16.3,-6.4
CCOC(=O)[C@]12CCCCC/C=C\1N(CCc1ccc(Cl)cc1)C(=O)[C@H]2CC(=O)N1CCN(C(=O)c2ccco2)CC1,-2.9,/,/,/,/,/
COCCn1c(SCc2nc3sc(C(=O)OC)c(C)c3c(=O)[nH]2)nc2ccccc21,-3.9,7.4,11.0,-2.8,8.7,-1.9
CCN1CCc2c(sc(NC(=O)c3ccc4ccccc4c3)c2C(N)=O)C1,-7.2,-17.8,40.3*,-0.9,14.9,0.6
Cc1ccc(NC(=S)NNC(=S)Nc2ccc(C)cc2C)cc1,3.2,47.4*,-4.1,2.7,-34.6,-10.6
CCOC(=O)Cn1cc(CN2C(C(=O)OC)CN(Cc3ccc(F)cc3)CCS2(=O)=O)nn1 (stereo not drawn),-7.1,/,/,/,/,/
Cc1ccc(C)c2[nH]c(=O)c(C(c3nnnn3Cc3ccccc3)N3CCc4ccccc4C3)cc12 (stereo not drawn),5.3,14.4,67.3*,-13.3,36.5,15.7

# From PubChem BioAssay
